Data: ChEMBL document CHEMBL4304798, “Iterative Optimization of the Cyclic Peptide SFTI-1 Yields Potent Inhibitors of Neutrophil Proteinase 3” (ACS Med Chem Lett, 2019)
pIC50, pKi: −log10 of the molar value. Calls of active or inactive are those of the source. The calls are words filed in the database; no cut-off is given here. Positions of bridges follow the written chain, without caps; N, C: chain ends. Non-standard residues stand in square brackets, D forms with d. Residues, ends and D or L forms follow the SMILES beside them. ξ: configuration not given here. *: point of attachment. ClZ = O=C(OCc1ccccc1Cl)*; ξAbu = CCC(N)C(=O)O

Columns and labels:
[1] = Stability in human serum at 400 uM measured after 2 hrs by RP-HPLC analysis; type: ADME, cell-free
How it was run: (§1)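 Peptides incubated in human serum at 37 °C and sampled over time. Values are mean ± SEM from three experiments.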

[2] = molecular target: T1, Myeloblastin (Homo sapiens) (UniProt P24158); assay: Competitive inhibition of purified human proteinase 3 at 160 nM using MeOSuc-AAPV-MCA as substrate by fluorescence based assay
T1 sequence (whole entry): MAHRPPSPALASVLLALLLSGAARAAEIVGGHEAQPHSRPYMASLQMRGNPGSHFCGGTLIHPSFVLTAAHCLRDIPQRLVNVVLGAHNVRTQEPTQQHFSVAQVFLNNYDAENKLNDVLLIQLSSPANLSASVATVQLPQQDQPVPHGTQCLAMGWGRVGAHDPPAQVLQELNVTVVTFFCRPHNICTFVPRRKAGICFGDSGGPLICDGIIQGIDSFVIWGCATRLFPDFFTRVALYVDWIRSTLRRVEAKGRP
How it was run: (§2)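 Competitive inhibition screen against PR3, with each peptide variant tested at two fixed inhibitor concentrations.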

[3] = molecular target: T1, Myeloblastin (Homo sapiens); assay: Competitive inhibition of purified human proteinase 3 at 40 nM using MeOSuc-AAPV-MCA as substrate by fluorescence based assay; how it was run: as §2
Myeloblastin = molecular target: T2, Myeloblastin (Homo sapiens, UniProt P24158); assay: Inhibition of purified human proteinase 3 using MeOSuc-AAPV-MCA as substrate by fluorescence based assay
T2 sequence (P24158 whole entry): T1 sequence (whole entry)

Neutrophil elastase = molecular target: T3, Neutrophil elastase (Homo sapiens, UniProt P08246); assay: Inhibition of human neutrophil elastase using MeOSuc-AAPV-MCA as substrate by fluorescence based assay
T3 sequence (P08246 whole entry): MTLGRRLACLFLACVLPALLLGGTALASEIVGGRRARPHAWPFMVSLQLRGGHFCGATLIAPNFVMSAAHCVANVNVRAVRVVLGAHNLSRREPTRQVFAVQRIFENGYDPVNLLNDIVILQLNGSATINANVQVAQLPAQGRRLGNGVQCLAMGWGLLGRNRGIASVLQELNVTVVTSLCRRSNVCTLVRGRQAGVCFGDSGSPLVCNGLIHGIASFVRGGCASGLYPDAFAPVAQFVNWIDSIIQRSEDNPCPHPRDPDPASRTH

Cathepsin G = molecular target: T4, Cathepsin G (Homo sapiens, UniProt P08311); assay: Inhibition of human Cathepsin G using Suc-AAPF-MCA as substrate by fluorescence based assay
T4 sequence (P08311 whole entry): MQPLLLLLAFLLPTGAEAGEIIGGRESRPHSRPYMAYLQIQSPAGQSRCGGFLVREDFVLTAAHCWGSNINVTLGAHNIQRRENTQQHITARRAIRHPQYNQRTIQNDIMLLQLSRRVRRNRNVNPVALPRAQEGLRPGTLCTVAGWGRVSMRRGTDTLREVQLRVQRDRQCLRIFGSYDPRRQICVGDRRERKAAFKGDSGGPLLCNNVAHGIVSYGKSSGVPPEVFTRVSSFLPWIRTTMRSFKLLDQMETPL

Chymase = molecular target: T5, Chymase (Homo sapiens, UniProt P23946); assay: Inhibition of recombinant human chymase expressed in Pichia pastoris using NleTDY-pNA as substrate by fluorescence based assay
T5 sequence (P23946 whole entry): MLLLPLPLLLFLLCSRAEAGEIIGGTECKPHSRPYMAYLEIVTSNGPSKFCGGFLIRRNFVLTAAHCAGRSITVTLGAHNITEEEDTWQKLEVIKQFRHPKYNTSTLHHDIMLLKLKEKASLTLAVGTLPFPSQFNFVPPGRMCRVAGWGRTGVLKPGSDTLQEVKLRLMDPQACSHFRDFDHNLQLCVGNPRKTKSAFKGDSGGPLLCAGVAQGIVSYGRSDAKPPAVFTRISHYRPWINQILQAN

Prothrombin = Prothrombin (Homo sapiens, UniProt P00734); assay: Inhibition of recombinant human alpha thrombin using Boc-VPR-MCA as substrate by fluorescence based assay
Chymotrypsin = Chymotrypsin (Homo sapiens, UniProt Q99895+P17538+P40313+Q6GPI1); assay: Inhibition of human chymotrypsin using Suc-AAPF-MCA as substrate by fluorescence based assay; type: protein assay
[4] = Stability in human serum at 400 uM measured after 24 hrs by RP-HPLC analysis; type: ADME, cell-free; settings: read-out: Stability; how it was run: as §1
Trypsin = Trypsin (Homo sapiens, UniProt P07477+P07478+P35030); assay: Inhibition of recombinant human trypsin using Boc-VPR-MCA as substrate by fluorescence based assay; type: protein assay
[5] = molecular target: T6, Neutrophil elastase (Homo sapiens) (UniProt P08246); assay: Inhibition of human neutrophil elastase at 2.5 to 40 nM using MeOSuc-AAPV-MCA as substrate by fluorescence based assay
T6 sequence (whole entry): T3 sequence (P08246 whole entry)

SMILES	inhibition activity (active/inactive) [2]	pKi (Myeloblastin)	pKi (Neutrophil elastase)	pIC50 (Cathepsin G)	pIC50 (Chymase)	pIC50 (Prothrombin)	remaining at 24 h, 400 µM [4]	IC50 (Trypsin)	other results
CC[C@H](C)[C@@H]1NC(=O)[C@@H]2CCCN2C(=O)[C@@H]2CCCN2C(=O)[C@H]([C@@H](C)CC)NC(=O)[C@H](CO)NC(=O)[C@H](CCCCN)NC(=O)[C@H]([C@@H](C)O)NC(=O)[C@@H](NC(=O)[C@H](CCCNC(=N)N)NC(=O)CN)CSSC[C@@H](C(=O)N[C@@H](Cc2ccccc2)C(=O)N2CCC[C@H]2C(=O)N[C@@H](CC(=O)O)C(=O)O)NC1=O									Stability [1]: Unstable
CCC1NC(=O)[C@H](CC(=O)O)NC(=O)[C@@H]2CSSC[C@H](NC(=O)[C@H]([C@@H](C)CC)NC(=O)[C@@H]3CCCN3C(=O)[C@@H]3CCCN3C(=O)[C@H](CC(=O)O)NC(=O)[C@H](CO)NC1=O)C(=O)N[C@@H](CC(N)=O)C(=O)N1CCC[C@H]1C(=O)N[C@@H](CC(N)=O)C(=O)NCC(=O)N[C@@H]([C@@H](C)O)C(=O)N2 (stereo partly drawn) (HELM PEPTIDE1{C.D.[CCC(N[*:1])C(=O)[*:2]].S.D.P.P.I.C.N.P.N.G.T}$PEPTIDE1,PEPTIDE1,1:R3-9:R3|PEPTIDE1,PEPTIDE1,1:R1-14:R2$$$V2.0)	Active								
CCC1NC(=O)[C@H](CC(=O)O)NC(=O)[C@@H]2CSSC[C@H](NC(=O)[C@H]([C@@H](C)CC)NC(=O)[C@@H]3CCCN3C(=O)[C@@H]3CCCN3C(=O)[C@H](Cc3ccc(O)cc3)NC(=O)[C@H](CO)NC1=O)C(=O)N[C@@H](CC(N)=O)C(=O)N1CCC[C@H]1C(=O)N[C@@H](CC(N)=O)C(=O)NCC(=O)N[C@@H]([C@@H](C)O)C(=O)N2 (stereo partly drawn) (HELM PEPTIDE1{C.D.[CCC(N[*:1])C(=O)[*:2]].S.Y.P.P.I.C.N.P.N.G.T}$PEPTIDE1,PEPTIDE1,1:R3-9:R3|PEPTIDE1,PEPTIDE1,1:R1-14:R2$$$V2.0)	Active								
CCC1NC(=O)[C@H](Cc2ccc(O)cc2)NC(=O)[C@@H]2CSSC[C@H](NC(=O)[C@H]([C@@H](C)CC)NC(=O)[C@@H]3CCCN3C(=O)[C@@H]3CCCN3C(=O)[C@H](CC(=O)O)NC(=O)[C@H](CO)NC1=O)C(=O)N[C@@H](CC(N)=O)C(=O)N1CCC[C@H]1C(=O)N[C@@H](CC(N)=O)C(=O)NCC(=O)N[C@@H]([C@@H](C)O)C(=O)N2 (stereo partly drawn) (HELM PEPTIDE1{C.N.P.N.G.T.C.Y.[CCC(N[*:1])C(=O)[*:2]].S.D.P.P.I}$PEPTIDE1,PEPTIDE1,1:R3-7:R3|PEPTIDE1,PEPTIDE1,1:R1-14:R2$$$V2.0)	Active								
CCC1NC(=O)[C@H](Cc2ccc(O)cc2)NC(=O)[C@@H]2CSSC[C@H](NC(=O)[C@H]([C@@H](C)CC)NC(=O)[C@@H]3CCCN3C(=O)[C@@H]3CCCN3C(=O)[C@H](CCC(=O)O)NC(=O)[C@H](CO)NC1=O)C(=O)N[C@@H](CC(N)=O)C(=O)N1CCC[C@H]1C(=O)N[C@@H](CC(N)=O)C(=O)NCC(=O)N[C@@H]([C@@H](C)O)C(=O)N2 (stereo partly drawn) (HELM PEPTIDE1{C.N.P.N.G.T.C.Y.[CCC(N[*:1])C(=O)[*:2]].S.E.P.P.I}$PEPTIDE1,PEPTIDE1,1:R3-7:R3|PEPTIDE1,PEPTIDE1,1:R1-14:R2$$$V2.0)	Active								
CCC1NC(=O)[C@H](Cc2ccc(O)cc2)NC(=O)[C@@H]2CSSC[C@H](NC(=O)[C@H]([C@@H](C)CC)NC(=O)[C@@H]3CCCN3C(=O)[C@@H]3CCCN3C(=O)[C@H](Cc3c[nH]c4ccccc34)NC(=O)[C@H](CO)NC1=O)C(=O)N[C@@H](CC(N)=O)C(=O)N1CCC[C@H]1C(=O)N[C@@H](CC(N)=O)C(=O)NCC(=O)N[C@@H]([C@@H](C)O)C(=O)N2 (stereo partly drawn) (HELM PEPTIDE1{C.N.P.N.G.T.C.Y.[CCC(N[*:1])C(=O)[*:2]].S.W.P.P.I}$PEPTIDE1,PEPTIDE1,1:R3-7:R3|PEPTIDE1,PEPTIDE1,1:R1-14:R2$$$V2.0)									inhibition [3]: Active
CCC1NC(=O)[C@H](Cc2ccc(O)cc2)NC(=O)[C@@H]2CSSC[C@H](NC(=O)[C@H]([C@@H](C)CC)NC(=O)[C@@H]3CCCN3C(=O)[C@@H]3CCCN3C(=O)[C@H](Cc3ccc(O)cc3)NC(=O)[C@H](CO)NC1=O)C(=O)N[C@@H](CC(N)=O)C(=O)N1CCC[C@H]1C(=O)N[C@@H](CC(N)=O)C(=O)NCC(=O)N[C@@H]([C@@H](C)O)C(=O)N2 (stereo partly drawn) (HELM PEPTIDE1{C.N.P.N.G.T.C.Y.[CCC(N[*:1])C(=O)[*:2]].S.Y.P.P.I}$PEPTIDE1,PEPTIDE1,1:R3-7:R3|PEPTIDE1,PEPTIDE1,1:R1-14:R2$$$V2.0)		8.15	8.49	< 5.00	< 5.00	< 5.00	90 to 95%	> 10 µM	IC50 (Chymotrypsin): > 10 µM; inhibition [3]: Active
CCC1NC(=O)[C@H](Cc2ccc(O)cc2)NC(=O)[C@@H]2CSSC[C@H](NC(=O)[C@H]([C@@H](C)CC)NC(=O)[C@@H]3CCCN3C(=O)[C@@H]3CCCN3C(=O)[C@H](Cc3ccc(O)cc3)NC(=O)[C@H](CO)NC1=O)C(=O)N[C@@H](CC(N)=O)C(=O)N1CCC[C@H]1C(=O)N[C@@H](CC(N)=O)C(=O)NCC(=O)N[C@@H](Cc1ccc(-c3ccccc3)cc1)C(=O)N2 (stereo partly drawn) (HELM PEPTIDE1{[O=C([C@H](Cc1ccc(-c2ccccc2)cc1)N[*:1])[*:2]].C.Y.[CCC(N[*:1])C(=O)[*:2]].S.Y.P.P.I.C.N.P.N.G}$PEPTIDE1,PEPTIDE1,2:R3-10:R3|PEPTIDE1,PEPTIDE1,1:R1-14:R2$$$V2.0)		7.77	7.62	< 5.00	< 5.00	< 5.00	90 to 95%	> 10 µM	IC50 (Chymotrypsin): > 10 µM; inhibition [5]: Active
CCCC1NC(=O)[C@H](Cc2ccc(O)cc2)NC(=O)[C@@H]2CSSC[C@H](NC(=O)[C@H]([C@@H](C)CC)NC(=O)[C@@H]3CCCN3C(=O)[C@@H]3CCCN3C(=O)[C@H](Cc3ccc(O)cc3)NC(=O)[C@H](CO)NC1=O)C(=O)N[C@@H](CC(N)=O)C(=O)N1CCC[C@H]1C(=O)N[C@@H](CC(N)=O)C(=O)NCC(=O)N[C@@H](Cc1ccc(-c3ccccc3)cc1)C(=O)N2 (stereo partly drawn) (HELM PEPTIDE1{[O=C([C@H](Cc1ccc(-c2ccccc2)cc1)N[*:1])[*:2]].C.Y.[CCCC(N[*:1])C(=O)[*:2]].S.Y.P.P.I.C.N.P.N.G}$PEPTIDE1,PEPTIDE1,2:R3-10:R3|PEPTIDE1,PEPTIDE1,1:R1-14:R2$$$V2.0)		8.21	7.80	< 5.30	< 5.00	< 5.00	90 to 95%	> 10 µM	Ki (Chymotrypsin): 0.463 µM
CCC1NC(=O)[C@H](Cc2ccc(O)cc2)NC(=O)[C@@H]2CSSC[C@H](NC(=O)[C@H]([C@@H](C)CC)NC(=O)[C@@H]3CCCN3C(=O)[C@@H]3CCCN3C(=O)[C@H](Cc3ccc(O)cc3)NC(=O)[C@H](CO)NC1=O)C(=O)N[C@@H](CC(N)=O)C(=O)N1CCC[C@H]1C(=O)N[C@@H](CC(N)=O)C(=O)NCC(=O)N[C@@H](CCCCNC(=O)OCc1ccccc1Cl)C(=O)N2 (stereo partly drawn) (cyclo(CNPNGK(ClZ)CY[ξAbu]SYPPI); disulfide 1-7)									inhibition [5]: Active
